Measurements reported in ChEMBL document CHEMBL4177755, “Combating Drug-Resistant Fungi with Novel Imperfectly Amphipathic Palindromic Peptides” (J Med Chem, 2018).
Activity calls are given as the source filed them. No cut-off for these calls is given here.

What was measured:
Candida albicans [1] = assay: Antifungal activity against Candida albicans cgmcc 2.2086 in presence of 25% human heat-inactivated serum by broth dilution method; format: functional
Candida albicans [2] = assay: Antifungal activity against Candida albicans cgmcc 2.2086 in presence of 50% human heat-inactivated serum by broth dilution method; format: functional
Lipid bilayer [3] = assay: Binding affinity to phosphatidylcholine/cholesterol large unilamellar vesicle assessed as induction of calcein leakage at 2 to 32 uM after 15 mins by spectrofluorophotometric method; details: 0.25 h
Procedure, shortened: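 Large unilamellar vesicles were made from PG/CL/PE (2:1:7), PC/PE/PI/ergosterol (5:4:1:2) or PC/cholesterol (10:1), loaded with 70 mM calcein in Tris/NaCl/EDTA buffer at pH 7.4, frozen and thawed 20 times, and extruded through 100 nm filters. Free dye was removed by gel filtration, and peptide-induced calcein release was measured.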

Candida albicans [4] = assay: Disruption of cytoplasmic membrane electrical potential in Candida albicans cgmcc 2.2086 at MFC after 800 secs by DiSC3-5 dye-based fluorescence spectrophotometric method; format: functional, organism-based
Procedure, shortened: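 Cells were loaded with the membrane potential-sensitive dye DiSC3-5, and its release on peptide treatment (various concentrations, including 1× MBC/MFC) was monitored as increasing fluorescence over 800 s.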

Escherichia coli [5] = assay: Antibacterial activity against Escherichia coli ATCC 25922 after 18 hrs in presence of 50% human heat-inactivated serum by broth dilution method; format: functional; details: ATCC 25922, 18 h
Escherichia coli [6] = assay: Induction of cell wall permeabilization in Escherichia coli ATCC 25922 assessed as increase in NPN uptake by fluorescence spectrophotometric method; format: functional, organism-based
Procedure, shortened: (§1)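 Log-phase cells at OD600 0.2 in 5 mM HEPES (pH 7.4, 5 mM glucose) were preloaded with 10 μM NPN for 30 min, then peptide was added. Fluorescence (ex 350/em 420 nm) was followed until it plateaued and converted to % NPN uptake against initial and maximal fluorescence. Triplicate.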

Candida albicans [7] = assay: Induction of cell wall permeabilization in Candida albicans cgmcc 2.2086 assessed as increase in NPN uptake by fluorescence spectrophotometric method; format: functional, organism-based; procedure, shortened: as §1
Lipid bilayer [8] = assay: Binding affinity to phosphatidylcholine/phosphatidylethanolamine/phosphatidylinositol/ergosterol large unilamellar vesicle assessed as induction of calcein leakage after 15 mins by spectrofluorophotometric method
Procedure, shortened: (§2)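 Compositions were PG/CL/PE 2:1:7 w/w/w (E. coli membrane mimic; lines 4,5) and PC/PE/PI/ergosterol 5:4:1:2 w/w/w/w (fungal membrane mimic; lines 2,3). Lipids underwent 20 freeze–thaw cycles and were extruded through 100 nm filters; free calcein was removed by gel filtration.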

Lipid bilayer [9] = assay: Binding affinity to phosphatidylcholine/phosphatidylethanolamine/phosphatidylinositol/ergosterol large unilamellar vesicle assessed as induction of calcein leakage at 32 uM after 15 mins by spectrofluorophotometric method relative to control; procedure, shortened: as §2
Candida albicans [10] = assay: Induction of membrane damage in Candida albicans cgmcc 2.2086 assessed as membrane creping at MFC after 1 hr by scanning electron microscopy; format: functional, organism-based
Procedure, shortened: (§3)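 E. coli ATCC 25922 was treated at 1× MBC and C. albicans cgmcc 2.2086 at 1× MFC, each for 1 h. Untreated control cells were processed in parallel without peptide. Surface morphology was imaged by AFM and SEM, and ultrastructure by TEM.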

Candida albicans [11] = assay: Induction of membrane damage in Candida albicans cgmcc 2.2086 assessed as membrane deformation at MFC after 1 hr by scanning electron microscopy; format: functional, organism-based; procedure, shortened: as §3
Candida albicans [12] = assay: Induction of membrane damage in Candida albicans cgmcc 2.2086 assessed as membrane creping at MFC after 1 hr by atomic force microscopy; format: functional, organism-based; procedure, shortened: as §3
Candida albicans [13] = assay: Induction of membrane damage in Candida albicans cgmcc 2.2086 assessed as membrane deformation at MFC after 1 hr by atomic force microscopy; format: functional, organism-based; procedure, shortened: as §3
Escherichia coli [14] = assay: Change in membrane morphology in Escherichia coli ATCC 25922 assessed as loss of intracellular contents at MBC after 1 hr by transmission electron microscopy; format: functional, organism-based
Procedure, shortened: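 E. coli ATCC 25922 or C. albicans cgmcc 2.2086 were treated with peptide at 1× MBC/MFC for 1 h alongside peptide-free controls, then imaged by AFM, SEM or TEM for membrane and ultrastructural changes.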

Escherichia coli [15] = assay: Induction of reactive oxygen species generation in Escherichia coli ATCC 25922 at 0.5 to 4 uM after 1 hr by DCFH-DA dye-based spectrofluorophotometric method; format: functional, organism-based
Procedure, shortened: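 E. coli ATCC 25922 and C. albicans cgmcc 2.2086 cells were exposed to a range of peptide concentrations up to 32 μM. ROS levels were read by fluorescence and expressed relative to untreated cells. Values are mean ± SEM of three independent experiments.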

Lipopolysaccharide (LPS) [16] = assay: Displacement of BODIPY-TR-cadaverine from Escherichia coli O111:B4 LPS at 8 uM after 1 hr by spectrofluorophotometric method relative to control
Procedure, shortened: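 Fluorescence-based displacement assay: peptide displaces BODIPY-TR-cadaverine from LPS; polymyxin B served as the LPS-binding reference.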

Lipopolysaccharide (LPS) [17] = assay: Binding affinity to Escherichia coli O111:B4 LPS by SPR spectroscopy
Procedure, shortened: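 Surface plasmon resonance with the peptide immobilized and LPS flowed over it at 3.125−25 μg/mL; binding recorded in response units (RU).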

RAW264.7 [18] = assay: Induction of endotoxin-neutralization in mouse RAW264.7 cells assessed as inhibition of LPS-induced nitric oxide production after 18 hrs by Griess assay; format: functional, cell-based
Procedure, shortened: (§4)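 RAW 264.7 cells were stimulated with 50 ng/mL LPS with or without peptide at various concentrations. TNF-α in supernatants was measured by ELISA and NO by Griess reagent. Mean ± SEM of three independent experiments, compared against LPS alone.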

RAW264.7 [19] = assay: Induction of endotoxin-neutralization in mouse RAW264.7 cells assessed as inhibition of LPS-induced TNFalpha secretion at 2 uM after 18 hrs by ELISA; format: functional, cell-based; procedure, shortened: as §4
[20] = Cytotoxicity against mouse RAW264.7 cells assessed as cell viability at 2 to 32 uM after 24 hrs by MTT assay relative to control; format: cell-based; details: read-out: Activity
Procedure, shortened: (§5)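 MTT viability assay. RAW264.7 or HEK293T cells at (1.0−2.0) × 10^5 per well were exposed to a peptide concentration series for 24 h at 37 °C in 5% CO2. MTT was then added at 0.5 mg/mL final for 4 h; formazan was dissolved in DMSO and read at 570 nm. Results average three independent trials.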

[21] = Cytotoxicity against HEK293T cells assessed as cell viability at 2 to 32 uM after 24 hrs by MTT assay relative to control; format: cell-based, HEK-293T; details: human, read-out: Activity; procedure, shortened: as §5
RAW264.7 [22] = assay: Cytotoxicity against mouse RAW264.7 cells assessed as decrease in cell viability at 64 uM after 24 hrs by MTT assay relative to control; format: cell-based; details: raw264.7, 24 h; procedure, shortened: as §5
HEK-293T = assay: Cytotoxicity against HEK293T cells assessed as decrease in cell viability at 64 uM after 24 hrs by MTT assay relative to control; format: cell-based; details: human; procedure, shortened: as §5

For `CC[C@H](C)[C@H](NC(=O)CN)C(=O)NCC(=O)N[C@@H](C)C(=O)N[C@H](C(=O)N[C@@H](CC(C)C)C(=O)N[C@@H](CCCCN)C(=O)N[C@H](C(=O)N[C@@H](CC(C)C)C(=O)N[C@H](C(=O)N[C@H](C(=O)NCC(=O)N[C@@H](CC(C)C)C(=O)N1CCC[C@H]1C(=O)N[C@@H](C)C(=O)N[C@@H](CC(C)C)C(=O)N[C@H](C(=O)N[C@@H](CO)C(=O)N[C@@H](Cc1c[nH]c2ccccc12)C(=O)N[C@H](C(=O)N[C@@H](CCCCN)C(=O)N[C@@H](CCCNC(=N)N)C(=O)N[C@@H](CCCCN)C(=O)N[C@@H](CCCNC(=N)N)C(=O)N[C@@H](CCC(N)=O)C(=O)N[C@@H](CCC(N)=O)C(N)=O)[C@@H](C)CC)[C@@H](C)CC)[C@@H](C)O)[C@@H](C)O)C(C)C)C(C)C` [MELITTIN], the MIC (Candida albicans [1]) was 32 µM, the MIC (Candida albicans [2]) was 64 µM and the Activity (Lipid bilayer [3]) was “Active”. The Activity (Candida albicans [4]) was “Active”.
In the case of H-RRIRIIIRIRR-NH2, the MIC (Escherichia coli [5]) is reported as 8 µM, the MIC (Candida albicans [1]) is reported as 4 µM and the MIC (Candida albicans [2]) is reported as 8 µM. The Activity (Escherichia coli [6]) was “Dose-dependent effect”, the Activity (Candida albicans [7]) was “Dose-dependent effect” and the Activity (Lipid bilayer [8]) was “Dose-dependent effect”. The Activity (Lipid bilayer [9]) was 62%, the Activity (Lipid bilayer [3]) was “Not Active” and the Activity (Candida albicans [10]) was “Active”. The Activity (Candida albicans [11]) was “Active”, the Activity (Candida albicans [12]) was “Active” and the Activity (Candida albicans [13]) was “Active”. For the same molecule, the Activity (Escherichia coli [14]) was “Active”, the Activity (Escherichia coli [15]) was “inactive” and the inhibition (Lipopolysaccharide (LPS) [16]) was 95%. For the same molecule, the Activity (Lipopolysaccharide (LPS) [17]) was “Dose-dependent effect”, the inhibition (RAW264.7 [18]) was “Dose-dependent effect” and the inhibition (RAW264.7 [19]) was “Active”.
For H-RWWRRWRRWWR-NH2, the viability at 24 h, up to 32 µM [20] was 70 to 80%, the viability at 24 h, up to 32 µM [21] was 70 to 80% and the Activity (RAW264.7 [22]) was “Toxic”. For the same molecule, the Activity (HEK-293T) was “Toxic”.
In the case of H-WWRRWRRWW-NH2, the viability at 24 h, up to 32 µM [20] is reported as 70 to 80%, the viability at 24 h, up to 32 µM [21] is reported as 70 to 80% and the Activity (RAW264.7 [22]) is reported as “Toxic”. The Activity (HEK-293T) was “Toxic”.
